From ChEMBL document CHEMBL1250476, “Synthesis and antifungal evaluation of novel triazole derivatives as inhibitors of cytochrome P450 14alpha-demethylase” (2010)
≈ marks a conversion by molar mass, not a printed value.

Columns and labels:
Type in all cases: functional
[1] = test system: Candida albicans; assay: Antifungal activity against Candida albicans SC5314 after 24 hrs by micro-broth dilution method; conditions: SC5314, 24 h
Method in brief: (§1)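 Broth microdilution per NCCLS on Candida albicans. Compounds were dissolved in DMSO, serially diluted in growth medium, inoculated and incubated at 35 °C. Growth was read at 24 h, and MIC80 was taken as the first well with about 80% growth reduction relative to the drug-free control. Values are the mean of three replicates.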

[2] = test system: Candida albicans; assay: Antifungal activity against Candida albicans Y0109 after 24 hrs by micro-broth dilution method; conditions: Y0109, 24 h; method in brief: as §1
[3] = test system: Cryptococcus neoformans; assay: Antifungal activity against Cryptococcus neoformans after 72 hrs by micro-broth dilution method
Method in brief: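 Cryptococcus neoformans tested by NCCLS micro-broth dilution. Compounds were dissolved in DMSO, serially diluted in medium, inoculated and incubated at 35 °C. MIC80 was read at 72 h as the first well showing approximately 80% growth reduction compared with the drug-free well. Values are the mean of three replicate tests.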

[4] = test system: Candida parapsilosis; assay: Antifungal activity against Candida parapsilosis by micro-broth dilution method; conditions: Lodderomyces parapsilosis
Method in brief: (§2)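 MIC80 by broth microdilution in 96-well format following NCCLS. Compounds were dissolved in DMSO, serially diluted in growth medium, inoculated and incubated at 35 °C. The endpoint was the first well with about 80% growth reduction versus the drug-free well. Values are means of three replicate tests.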

[5] = test system: Candida tropicalis; assay: Antifungal activity against Candida tropicalis by micro-broth dilution method; method in brief: as §2
[6] = test system: Trichophyton rubrum; assay: Antifungal activity against Trichophyton rubrum by micro-broth dilution method; method in brief: as §2
[7] = test system: Kluyveromyces marxianus; assay: Antifungal activity against Candida kefyr by micro-broth dilution method; method in brief: as §2
[8] = test system: Aspergillus fumigatus; assay: Antifungal activity against Aspergillus fumigatus by micro-broth dilution method; method in brief: as §2

Compound	MIC [1]	MIC [2]	MIC [3]	MIC [4]	MIC [5]	MIC [6]	MIC [7]	MIC [8]
CC(C)N(Cc1cn(Cc2ccccc2C#N)nn1)CC(O)(Cn1cncn1)c1ccc(F)cc1F (configuration not stated)	0.25 µg/mL (≈ 0.508 µM)	0.0156 µg/mL (≈ 0.0317 µM)	64 µg/mL (≈ 130 µM)	8 µg/mL (≈ 16.2 µM)	1 µg/mL (≈ 2.03 µM)	2 µg/mL (≈ 4.06 µM)	1 µg/mL (≈ 2.03 µM)	> 64 µg/mL
O=[N+]([O-])c1ccccc1Cn1cc(CN(CC(O)(Cn2cncn2)c2ccc(F)cc2F)C2CC2)nn1 (configuration not stated)	16 µg/mL (≈ 31.3 µM)	0.0625 µg/mL (≈ 0.122 µM)	64 µg/mL (≈ 125 µM)	4 µg/mL (≈ 7.84 µM)	4 µg/mL (≈ 7.84 µM)	4 µg/mL (≈ 7.84 µM)	0.0625 µg/mL (≈ 0.122 µM)	> 64 µg/mL
CC(C)(C)c1ccc(Cn2cc(CN(CC(O)(Cn3cncn3)c3ccc(F)cc3F)C3CC3)nn2)cc1 (configuration not stated)	0.0625 µg/mL (≈ 0.12 µM)	< 0.125 µg/mL	4 µg/mL (≈ 7.67 µM)	0.25 µg/mL (≈ 0.479 µM)	16 µg/mL (≈ 30.7 µM)	4 µg/mL (≈ 7.67 µM)	1 µg/mL (≈ 1.92 µM)	> 64 µg/mL
CC(C)N(Cc1cn(Cc2ccc(F)cc2)nn1)CC(O)(Cn1cncn1)c1ccc(F)cc1F (configuration not stated)	0.25 µg/mL (≈ 0.515 µM)	0.25 µg/mL (≈ 0.515 µM)	8 µg/mL (≈ 16.5 µM)	4 µg/mL (≈ 8.24 µM)	1 µg/mL (≈ 2.06 µM)	2 µg/mL (≈ 4.12 µM)	0.25 µg/mL (≈ 0.515 µM)	> 64 µg/mL
CC(C)N(Cc1cn(Cc2ccccc2Cl)nn1)CC(O)(Cn1cncn1)c1ccc(F)cc1F (configuration not stated)	< 0.125 µg/mL	0.0039 µg/mL (≈ 0.00777 µM)	16 µg/mL (≈ 31.9 µM)	2 µg/mL (≈ 3.98 µM)	1 µg/mL (≈ 1.99 µM)	< 0.125 µg/mL	0.25 µg/mL (≈ 0.498 µM)	> 64 µg/mL
CC(C)N(Cc1cn(Cc2cccc([N+](=O)[O-])c2)nn1)CC(O)(Cn1cncn1)c1ccc(F)cc1F (configuration not stated)	< 0.125 µg/mL	0.0625 µg/mL (≈ 0.122 µM)	32 µg/mL (≈ 62.4 µM)	2 µg/mL (≈ 3.9 µM)	4 µg/mL (≈ 7.8 µM)	1 µg/mL (≈ 1.95 µM)	0.25 µg/mL (≈ 0.488 µM)	> 64 µg/mL
CC(C)N(Cc1cn(Cc2cccc(Br)c2)nn1)CC(O)(Cn1cncn1)c1ccc(F)cc1F (configuration not stated)	0.25 µg/mL (≈ 0.458 µM)	1 µg/mL (≈ 1.83 µM)	1 µg/mL (≈ 1.83 µM)	0.0156 µg/mL (≈ 0.0285 µM)	0.25 µg/mL (≈ 0.458 µM)	0.0625 µg/mL (≈ 0.114 µM)	0.0039 µg/mL (≈ 0.00714 µM)	> 64 µg/mL
N#Cc1cccc(Cn2cc(CN(CC(O)(Cn3cncn3)c3ccc(F)cc3F)C3CC3)nn2)c1 (configuration not stated)	4 µg/mL (≈ 8.15 µM)	4 µg/mL (≈ 8.15 µM)	64 µg/mL (≈ 130 µM)	4 µg/mL (≈ 8.15 µM)	1 µg/mL (≈ 2.04 µM)	4 µg/mL (≈ 8.15 µM)	1 µg/mL (≈ 2.04 µM)	> 64 µg/mL
CC(C)N(Cc1cn(C2CCCCC2)nn1)CC(O)(Cn1cncn1)c1ccc(F)cc1F (configuration not stated)	< 0.125 µg/mL	0.0625 µg/mL (≈ 0.136 µM)	16 µg/mL (≈ 34.8 µM)	2 µg/mL (≈ 4.35 µM)	0.5 µg/mL (≈ 1.09 µM)	1 µg/mL (≈ 2.18 µM)	0.25 µg/mL (≈ 0.544 µM)	> 64 µg/mL
OC(Cn1cncn1)(Cn1cncn1)c1ccc(F)cc1F [FLUCONAZOLE]	0.5 µg/mL (≈ 1.63 µM)	0.5 µg/mL (≈ 1.63 µM)	8 µg/mL (≈ 26.1 µM)	2 µg/mL (≈ 6.53 µM)	< 0.125 µg/mL	< 0.125 µg/mL	1 µg/mL (≈ 3.27 µM)	> 64 µg/mL
CCCCCCCCCCCCCCCCn1cc(CN(CC(O)(Cn2cncn2)c2ccc(F)cc2F)C(C)C)nn1 (configuration not stated)	< 0.125 µg/mL	0.0625 µg/mL (≈ 0.104 µM)	2 µg/mL (≈ 3.32 µM)	0.5 µg/mL (≈ 0.831 µM)	< 0.125 µg/mL	0.25 µg/mL (≈ 0.415 µM)	0.25 µg/mL (≈ 0.415 µM)	> 64 µg/mL
OC(CN(Cc1cn(Cc2cccc(Br)c2)nn1)C1CC1)(Cn1cncn1)c1ccc(F)cc1F (configuration not stated)	0.0156 µg/mL (≈ 0.0287 µM)	0.0156 µg/mL (≈ 0.0287 µM)	0.25 µg/mL (≈ 0.459 µM)	0.25 µg/mL (≈ 0.459 µM)	4 µg/mL (≈ 7.35 µM)	0.25 µg/mL (≈ 0.459 µM)	0.0625 µg/mL (≈ 0.115 µM)	> 64 µg/mL
Cc1ccccc1Cn1cc(CN(CC(O)(Cn2cncn2)c2ccc(F)cc2F)C2CC2)nn1 (configuration not stated)	0.0625 µg/mL (≈ 0.13 µM)	0.0156 µg/mL (≈ 0.0325 µM)	0.0625 µg/mL (≈ 0.13 µM)	4 µg/mL (≈ 8.34 µM)	4 µg/mL (≈ 8.34 µM)	1 µg/mL (≈ 2.09 µM)	0.25 µg/mL (≈ 0.521 µM)	> 64 µg/mL
OC(CN(Cc1cn(Cc2ccccc2Br)nn1)C1CC1)(Cn1cncn1)c1ccc(F)cc1F (configuration not stated)	0.25 µg/mL (≈ 0.459 µM)	16 µg/mL (≈ 29.4 µM)	64 µg/mL (≈ 118 µM)	2 µg/mL (≈ 3.67 µM)	2 µg/mL (≈ 3.67 µM)	2 µg/mL (≈ 3.67 µM)	0.0625 µg/mL (≈ 0.115 µM)	> 64 µg/mL
Cc1ccc(Cn2cc(CN(CC(O)(Cn3cncn3)c3ccc(F)cc3F)C(C)C)nn2)cc1 (configuration not stated)	1 µg/mL (≈ 2.08 µM)	0.0625 µg/mL (≈ 0.13 µM)	8 µg/mL (≈ 16.6 µM)	2 µg/mL (≈ 4.15 µM)	0.25 µg/mL (≈ 0.519 µM)	0.25 µg/mL (≈ 0.519 µM)	1 µg/mL (≈ 2.08 µM)	> 64 µg/mL
CC(C)N(Cc1cn(Cc2ccc([N+](=O)[O-])cc2)nn1)CC(O)(Cn1cncn1)c1ccc(F)cc1F (configuration not stated)	< 0.125 µg/mL	0.0039 µg/mL (≈ 0.00761 µM)	16 µg/mL (≈ 31.2 µM)	4 µg/mL (≈ 7.8 µM)	1 µg/mL (≈ 1.95 µM)	2 µg/mL (≈ 3.9 µM)	0.25 µg/mL (≈ 0.488 µM)	> 64 µg/mL
OC(CN(Cc1cn(C2CCCCC2)nn1)C1CC1)(Cn1cncn1)c1ccc(F)cc1F (configuration not stated)	4 µg/mL (≈ 8.74 µM)	0.0625 µg/mL (≈ 0.137 µM)	2 µg/mL (≈ 4.37 µM)	1 µg/mL (≈ 2.19 µM)	1 µg/mL (≈ 2.19 µM)	2 µg/mL (≈ 4.37 µM)	0.25 µg/mL (≈ 0.546 µM)	32 µg/mL (≈ 69.9 µM)
CC(C)N(Cc1cn(Cc2ccc(C(C)(C)C)cc2)nn1)CC(O)(Cn1cncn1)c1ccc(F)cc1F (configuration not stated)	< 0.125 µg/mL	0.25 µg/mL (≈ 0.477 µM)	32 µg/mL (≈ 61.1 µM)	1 µg/mL (≈ 1.91 µM)	2 µg/mL (≈ 3.82 µM)	1 µg/mL (≈ 1.91 µM)	0.25 µg/mL (≈ 0.477 µM)	> 64 µg/mL
C[C@@H](c1ncncc1F)[C@](O)(Cn1cncn1)c1ccc(F)cc1F [VORICONAZOLE]	32 µg/mL (≈ 91.6 µM)	< 0.125 µg/mL	< 0.125 µg/mL	< 0.125 µg/mL	< 0.125 µg/mL	0.25 µg/mL (≈ 0.716 µM)	0.0039 µg/mL (≈ 0.0112 µM)	< 0.125 µg/mL
